Measurements published in ChEMBL document CHEMBL3112527, “Quinoline-pyrimidine hybrids: synthesis, antiplasmodial activity, SAR, and mode of action studies” (J Med Chem, 2014).
pIC50: −log10 of the molar value. Values after ≈ are worked out from the molar mass of the structure shown. Active and inactive are the calls of the source. The calls are words filed in the database; no cut-off is given here.

What was measured:
Human betaherpesvirus 5 [1] = experiment: Antiviral activity against Cytomegalovirus Davis infected in HEL cells assessed as inhibition of virus-induced cytopathicity; format: functional, organism-based
Human alphaherpesvirus 1 [2] = experiment: Antiviral activity against HSV-1 KOS infected in HEL cells assessed as inhibition of virus-induced cytopathicity; format: functional, organism-based
Summary of the method: (§1)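 Confluent monolayers (HEL, Vero, HeLa or CrFK, as applicable) were inoculated with 100 CCID50 of virus, with 1 CCID50 being the dose that infects 50% of cultures. Infection ran in the presence of varying compound concentrations. Inhibition of virus-induced cytopathicity was scored against infected cultures left untreated.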

[3] = Cytotoxicity against cat CRFK cells assessed as cell viability by MTS assay; format: cell-based, Felis catus
Summary of the method: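 CRFK cells were exposed to varying sample concentrations. Cell viability was measured with the colorimetric formazan-based MTS assay, and the 50% cytotoxic concentration (CC50) was derived from it.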

Human alphaherpesvirus 3 = experiment: Antiviral activity against Varicella-zoster virus infected in HEL cells assessed as inhibition of virus-induced cytopathicity; format: functional, organism-based
[4] = tested on: Respiratory syncytial virus; experiment: Antiviral activity against Respiratory syncytial virus infected in human HeLa cells assessed as inhibition of virus-induced cytopathicity; format: functional, organism-based; summary of the method: as §1
[5] = Aqueous solubility of the compound in PBS buffer at pH 7.4 after 24 hrs by HPLC analysis; format: physicochemical; settings: pH 7.4, 24 h
Human alphaherpesvirus 1 [6] = experiment: Antiviral activity against thymidine kinase-negative acyclovir-resistant HSV-1 KOS infected in HEL cells assessed as inhibition of virus-induced cytopathicity; format: functional, organism-based
Summary of the method: (§2)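 Confluent monolayers in 96-well plates were inoculated with 100 CCID50 of virus in the presence of varying concentrations of compound. Read-out was inhibition of virus-induced cytopathicity, compared with untreated infected cultures. Cytotoxicity was judged microscopically or by MTT viability staining.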

Influenza A virus = experiment: Antiviral activity against influenza A virus H1N1 infected in MDCK cells assessed as inhibition of virus-induced cytopathicity; format: functional, organism-based; summary of the method: as §2
[7] = Cytotoxicity against human HeLa cells assessed as alteration of cell morphology by microscopic analysis; format: cell-based; settings: read-out: MIC
Summary of the method: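 Cells (Vero, HEL, MDCK or HeLa) were exposed to a range of sample concentrations. The value reported is the concentration required to cause a microscopically detectable alteration of normal cell morphology.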

Sindbis virus = experiment: Antiviral activity against Sindbis virus infected in African green monkey Vero cells assessed as inhibition of virus-induced cytopathicity; format: functional, organism-based
[8] = tested on: Mammalian orthoreovirus 1; experiment: Antiviral activity against Reovirus 1 infected in African green monkey Vero cells assessed as inhibition of virus-induced cytopathicity; format: functional, organism-based; summary of the method: as §1
Vaccinia virus = experiment: Antiviral activity against Vaccinia virus infected in HEL cells assessed as inhibition of virus-induced cytopathicity; format: functional, organism-based; settings: Orthopoxvirus vaccinia; summary of the method: as §2
[9] = n-octanol-PBS buffer distribution coefficient, log D of the compound at pH 7.4 after 24 hrs by HPLC analysis; format: physicochemical
Feline coronavirus = experiment: Antiviral activity against Feline coronavirus infected in cat CRFK cells assessed as inhibition of virus-induced cytopathicity; format: functional, organism-based; summary of the method: as §1
Human alphaherpesvirus 2 = experiment: Antiviral activity against HSV-2 G infected in HEL cells assessed as inhibition of virus-induced cytopathicity; format: functional, organism-based; settings: strain G; summary of the method: as §1
[10] = tested on: Vesicular stomatitis virus; experiment: Antiviral activity against Vesicular stomatitis virus infected in human HeLa cells assessed as inhibition of virus-induced cytopathicity; format: functional, organism-based; summary of the method: as §2
[11] = tested on: Vesicular stomatitis virus; experiment: Antiviral activity against Vesicular stomatitis virus infected in HEL cells assessed as inhibition of virus-induced cytopathicity; format: functional, organism-based; summary of the method: as §2
Plasmodium falciparum = experiment: Antiplasmodial activity against chloroquine-sensitive asexual erythrocytic stage of Plasmodium falciparum D10 assessed as parasite growth inhibition by lactate dehydrogenase assay; format: functional, organism-based
Summary of the method: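 Parasite lactate dehydrogenase assay (modified Makler method). Samples held as 20 mg/mL stocks in DMSO, diluted on test day. Full dose-response: starting at 10 μg/mL, 2-fold serial dilution in complete medium over 10 concentrations down to 0.02 μg/mL. Chloroquine, artesunate and MMV390048 served as references. IC50 from nonlinear dose-response curve fitting; mean of three independent experiments.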

Coxsackievirus B4 [12] = experiment: Antiviral activity against Coxsackievirus B4 infected in human HeLa cells assessed as inhibition of virus-induced cytopathicity; format: functional, organism-based; summary of the method: as §1
Punta Toro virus = experiment: Antiviral activity against Punta Toro virus infected in African green monkey Vero cells assessed as inhibition of virus-induced cytopathicity; format: functional, organism-based; summary of the method: as §1
Influenza A virus H3N2 = experiment: Antiviral activity against Influenza A virus H3N2 infected in MDCK cells assessed as inhibition of virus-induced cytopathicity; format: functional, organism-based; summary of the method: as §2
Coxsackievirus B4 [13] = experiment: Antiviral activity against Coxsackievirus B4 infected in African green monkey Vero cells assessed as inhibition of virus-induced cytopathicity; format: functional, organism-based; summary of the method: as §1
[14] = Solubility of the compound in octanol at pH 7.4 by HPLC analysis; format: physicochemical
Human betaherpesvirus 5 [15] = experiment: Antiviral activity against Cytomegalovirus AD169 infected in HEL cells assessed as inhibition of virus-induced cytopathicity; format: functional, organism-based
Felid alphaherpesvirus 1 = experiment: Antiviral activity against Feline herpesvirus infected in cat CRFK cells assessed as inhibition of virus-induced cytopathicity; format: functional, organism-based; summary of the method: as §1
Human respirovirus 3 = experiment: Antiviral activity against parainfluenza virus 3 infected in African green monkey Vero cells assessed as inhibition of virus-induced cytopathicity; format: functional, organism-based; summary of the method: as §1

| Structure (SMILES) | inhibition (Human betaherpesvirus 5 [1]) | inhibition (Human alphaherpesvirus 1 [2]) | CC50 [3] | inhibition (Human alphaherpesvirus 3) | inhibition [4] | solubility [5] | inhibition (Human alphaherpesvirus 1 [6]) | inhibition (Influenza A virus) | MCC [7] | inhibition (Sindbis virus) | inhibition [8] | inhibition (Vaccinia virus) | logD at 24 h [9] | inhibition (Feline coronavirus) | inhibition (Human alphaherpesvirus 2) | inhibition [10] | inhibition [11] | pIC50 (Plasmodium falciparum) | inhibition (Coxsackievirus B4 [12]) | inhibition (Punta Toro virus) | further results |
| --- | --- | --- | --- | --- | --- | --- | --- | --- | --- | --- | --- | --- | --- | --- | --- | --- | --- | --- | --- | --- | --- |
| Clc1ccc2c(NCCNc3ccnc(Cl)n3)ccnc2c1 | inactive | inactive | > 100 µM | inactive | inactive | 0.68 µM (≈ 0.227 µg/mL) | inactive | inactive | 4 µM | inactive | inactive | inactive | 0.489 | inactive | inactive | inactive | inactive | 5.84 | inactive | inactive | inhibition (Influenza A virus H3N2): inactive; inhibition (Coxsackievirus B4 [13]): inactive; solubility [14]: 2.09 µM (≈ 0.698 µg/mL); inhibition (Human betaherpesvirus 5 [15]): inactive; inhibition (Felid alphaherpesvirus 1): inactive; inhibition (Human respirovirus 3): inactive |
| Clc1ccc2c(NCCCCCCCCCCNc3nccc(Cl)n3)ccnc2c1 | inactive | inactive | 4.4 µM | inactive | inactive | 0.07 µM (≈ 0.0312 µg/mL) | inactive | inactive | 4 µM | inactive | inactive | inactive | 1.99 | inactive | inactive | inactive | inactive | 5.48 | inactive | inactive | inhibition (Influenza A virus H3N2): inactive; inhibition (Coxsackievirus B4 [13]): inactive; solubility [14]: 6.82 µM (≈ 3.04 µg/mL); inhibition (Human betaherpesvirus 5 [15]): inactive; inhibition (Felid alphaherpesvirus 1): inactive; inhibition (Human respirovirus 3): inactive |
| CS(=O)(=O)c1ccc(-c2cnc(N)c(-c3ccc(C(F)(F)F)nc3)c2)cc1 [MMV-048] | – | – | – | – | – | – | – | – | – | – | – | – | – | – | – | – | – | 8.05 | – | – | – |
| Clc1ccc2c(NCCCCCCCCNc3nccc(Cl)n3)ccnc2c1 | inactive | inactive | 10 µM | inactive | inactive | 0.09 µM (≈ 0.0377 µg/mL) | inactive | inactive | 20 µM | inactive | inactive | inactive | 1.51 | inactive | inactive | inactive | inactive | 5.98 | inactive | inactive | inhibition (Influenza A virus H3N2): inactive; inhibition (Coxsackievirus B4 [13]): inactive; solubility [14]: 2.91 µM (≈ 1.22 µg/mL); inhibition (Human betaherpesvirus 5 [15]): inactive; inhibition (Felid alphaherpesvirus 1): inactive; inhibition (Human respirovirus 3): inactive |
| Clc1ccc2c(NCCCCCCCNc3nccc(Cl)n3)ccnc2c1 | inactive | inactive | > 100 µM | inactive | inactive | 0.13 µM (≈ 0.0526 µg/mL) | inactive | inactive | 4 µM | inactive | inactive | inactive | 1.16 | inactive | inactive | inactive | inactive | 6.42 | inactive | inactive | inhibition (Influenza A virus H3N2): inactive; inhibition (Coxsackievirus B4 [13]): inactive; solubility [14]: 1.92 µM (≈ 0.776 µg/mL); inhibition (Human betaherpesvirus 5 [15]): inactive; inhibition (Felid alphaherpesvirus 1): inactive; inhibition (Human respirovirus 3): inactive |
